pIC50: −log10 of the molar value.
What was measured:
Human adenovirus 5 [1] = test: Antiviral activity against Human adenovirus 5 infected in 293beta5 cells assessed as inhibition of plaque formation at 10 uM incubated for 7 days by GFP reporter gene assay relative to control; format: functional; details: Human mastadenovirus C, 293beta5, 168 h
Summary of the method: (§1)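 HAdV5-GFP plaque assay in 293β5 cells at low MOI. Inhibition is expressed as percent of the infected control, with single-dose screening at 10 μM. Compounds giving >90% inhibition went on to IC50 determination. Values are means ± SD of triplicate samples from three independent experiments.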

[2] = Cytotoxicity against human A549 cells assessed as reduction in cell viability after 48 hrs by alamar blue assay; format: cell-based
Human adenovirus 5 [3] = test: Antiviral activity against Human adenovirus 5 infected in 293beta5 cells assessed as inhibition of plaque formation incubated for 7 days by GFP reporter gene assay; format: functional, organism-based; details: Human mastadenovirus C, 293beta5, 168 h; summary of the method: as §1
[4] = Selectivity index, ratio of CC50 for cytotoxicity against human A549 cells to IC50 for antiviral activity against Human adenovirus 5 infected in 293beta5 cells assessed as inhibition of plaque formation after 7 days; format: toxicity, cell-based; details: read-out: Ratio CC50/IC50
Human adenovirus 5 [5] = test: Antiviral activity against Human adenovirus 5 infected in human A549 cells assessed as fold reduction in virus yield at 5 uM after 48 hrs endpoint dilution method relative to control; format: functional
Human adenovirus 5 [6] = test: Antiviral activity against Human adenovirus 5 infected in human A549 cells assessed as inhibition of viral DNA replication at 5 uM after 24 hrs by RT-qPCR analysis relative to control; format: functional; details: Human mastadenovirus C, A549, 24 h
Human adenovirus 5 [7] = test: Antiviral activity against Human adenovirus 5 infected in 293beta5 cells assessed as inhibition of viral infection at 5 uM preincubated for 60 mins followed by viral infection by GFP reporter gene assay relative to control; format: functional; details: Human mastadenovirus C
Human adenovirus 5 [8] = test: Antiviral activity against Human adenovirus 5 infected in human A549 cells assessed as inhibition of viral entry at 50 uM after 48 hrs by GFP reporter gene based assay relative to control; format: functional; details: Human mastadenovirus C, A549, 48 h
Summary of the method: (§2)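 Entry assay in A549 epithelial cells infected with HAdV5-GFP at high MOI, with compound present throughout and 48 h incubation. GFP expression is the read-out.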

Human adenovirus 5 [9] = test: Antiviral activity against Human adenovirus 5 infected in human A549 cells asssessed as inhibition of viral entry by measuring nuclear-associated viral genome level at 5 uM after 45 mins by RT-PCR analysis (reference value: 100.24 +/- 2.77%); format: functional; set-up: scale not given: the % may be the effect or the level left
Summary of the method: (§3)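 Nuclear HAdV genome levels in treated cells were quantified at 45 min post-infection and compared with DMSO-treated cells. […] Bars are means ± SD of triplicate samples.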

Human adenovirus 5 [10] = test: Antiviral activity against Human adenovirus 5 infected in human A549 cells assessed as inhibition of viral DNA replication by measuring number of viral DNA copies at 5 uM after 24 hrs by RT-qPCR analysis (reference value: 100 +/- 1.55%); format: functional; set-up: scale not given: the % may be the effect or the level left
Human adenovirus 5 [11] = test: Antiviral activity against Human adenovirus 5 infected in 293beta5 cells assessed as inhibition of viral infection at 5 uM measured after 2 hrs post infection by gene assay relative to control; format: functional; details: Human mastadenovirus C, 293beta5, 2 h
Human adenovirus 5 [12] = test: Antiviral activity against Human adenovirus 5 infected in human A549 cells assessed as inhibition of viral entry after 48 hrs by GFP reporter gene based assay; format: functional, organism-based; details: Human mastadenovirus C, A549, 48 h; summary of the method: as §2
Human adenovirus 5 [13] = test: Antiviral activity against Human adenovirus 5 infected in human A549 cells assessed as inhibition of viral DNA replication by measuring number of viral DNA copies at 50 uM after 24 hrs by RT-qPCR analysis (reference value: 100 +/- 1.55%); format: functional; set-up: scale not given: the % may be the effect or the level left
Human adenovirus 5 [14] = test: Antiviral activity against Human adenovirus 5 infected in 293beta5 cells assessed as inhibition of viral replication at 10 uM measured immediately post infection by GFP reporter gene assay relative to control; format: functional; details: Human mastadenovirus C
Human adenovirus 5 [15] = test: Antiviral activity against Human adenovirus 5 infected in human A549 cells asssessed as inhibition of viral entry by measuring nuclear-associated viral genome level at 50 uM after 45 mins by RT-PCR analysis (reference value: 100.24 +/- 2.77%); format: functional; set-up: scale not given: the % may be the effect or the level left; summary of the method: as §3
Human adenovirus 5 [16] = test: Antiviral activity against Human adenovirus 5 infected in human A549 cells assessed as fold reduction in virus yield at 50 uM after 48 hrs endpoint dilution method relative to control; format: functional

pIC50 (Human adenovirus 5 [3]) | SMILES | inhibition at 10 µM (Human adenovirus 5 [1]) | CC50 at 48 h [2] | selectivity ratio at 168 h [4] | also measured
5.09 | Cc1ccc(CNC(=O)c2cc(Cl)ccc2O)cc1 | – | 87.7 µM | 10.8 | –
5.53 | CC(C)[C@H](NC(=O)c1cc(Cl)ccc1O)C(=O)Nc1ccc(F)c(F)c1 | – | 95 µM | 32.1 | –
5.15 | O=C(N[C@@H](Cc1ccccc1)C(=O)Nc1ccc([N+](=O)[O-])cc1Cl)c1cc(Cl)ccc1O | 100% | 15.2 µM | – | –
6.96 | O=C(Nc1ccc([N+](=O)[O-])cc1)c1cc(Cl)ccc1O | – | – | – | fold change (FC) (Human adenovirus 5 [5]): 137; inhibition at 5 µM (Human adenovirus 5 [6]): > 90%; inhibition at 5 µM (Human adenovirus 5 [7]): > 50%; inhibition at 50 µM (Human adenovirus 5 [8]): 100%; Activity (Human adenovirus 5 [9]): 15.48%; Activity (Human adenovirus 5 [10]): 0.51%; inhibition at 5 µM (Human adenovirus 5 [11]): > 50%
6.96 | O=C(Nc1cc(F)cc(C(F)(F)F)c1)c1ccc(Cl)cc1O | – | 20.6 µM | 187 | fold change (FC) (Human adenovirus 5 [5]): 385; pIC50 (Human adenovirus 5 [12]): 6.59; inhibition at 5 µM (Human adenovirus 5 [7]): > 50%; inhibition at 50 µM (Human adenovirus 5 [8]): 100%; Activity (Human adenovirus 5 [9]): 54.74%; Activity (Human adenovirus 5 [10]): 68.17%; inhibition at 5 µM (Human adenovirus 5 [11]): > 50%
5.59 | O=C(NCc1ccc(F)cc1Cl)c1cc(Cl)ccc1O | – | 30.9 µM | 12.1 | –
5.40 | O=C(NCCc1ccc(F)cc1)c1cc(Cl)ccc1O | – | 154 µM | 39.1 | –
6.19 | Cc1ccc(O)c(C(=O)Nc2cc(F)cc(C(F)(F)F)c2)c1 | – | 15.2 µM | 23.3 | –
5.45 | O=C(NCc1ccc(Cl)cc1)c1cc(Cl)ccc1O | – | 27.1 µM | 7.6 | –
5.85 | O=C(NCc1ccc([N+](=O)[O-])cc1Cl)c1cc(Cl)ccc1O | 100% | 51.4 µM | 36.7 | –
– | O=C(Cc1cc(Cl)ccc1O)Nc1ccc([N+](=O)[O-])cc1Cl | 0% | – | – | –
5.31 | O=C(Cc1cc(Cl)ccc1O)Nc1cc(F)cc(C(F)(F)F)c1 | – | 23.7 µM | 4.8 | –
6.22 | O=C(Nc1ccc([N+](=O)[O-])cc1Cl)c1cc(Cl)ccc1O [NICLOSAMIDE] | 100% | – | – | fold change (FC) (Human adenovirus 5 [5]): 82; pIC50 (Human adenovirus 5 [12]): 5.91; inhibition at 50 µM (Human adenovirus 5 [8]): 100%; Activity (Human adenovirus 5 [9]): 49.51%; Activity (Human adenovirus 5 [10]): 0.05%
6.17 | CC(C)(C)OC(=O)CC[C@H](NC(=O)c1cc(Cl)ccc1O)C(=O)Nc1ccc([N+](=O)[O-])cc1Cl | – | 22.9 µM | 34.2 | –
6.57 | O=C(Nc1ccc(F)c(F)c1)c1cc(Cl)ccc1O | 100% | 8 µM | 29.6 | –
6.80 | CC[C@@H](C)[C@H](NC(=O)c1cc(Cl)ccc1O)C(=O)Nc1ccc([N+](=O)[O-])cc1Cl | – | 20.2 µM | 128 | fold change (FC) (Human adenovirus 5 [5]): 10; inhibition at 5 µM (Human adenovirus 5 [6]): > 90%; pIC50 (Human adenovirus 5 [12]): 5.60; inhibition at 5 µM (Human adenovirus 5 [7]): > 50%; Activity (Human adenovirus 5 [9]): 0.54%; Activity (Human adenovirus 5 [10]): 2.33%; inhibition at 5 µM (Human adenovirus 5 [11]): > 50%
5.25 | O=C(Nc1cc(F)cc(C(F)(F)F)c1)c1cccc(Cl)c1 | – | 38.6 µM | 6.9 | –
5.52 | C[C@@H](NC(=O)c1cc(Cl)ccc1O)c1ccc(F)cc1 | 100% | > 200 µM | > 66.2 | –
6.35 | CC(C)[C@H](NC(=O)c1cc(Cl)ccc1O)C(=O)Nc1ccc([N+](=O)[O-])cc1Cl | 100% | 200 µM | 444 | Activity (Human adenovirus 5 [13]): 60.09%; pIC50 (Human adenovirus 5 [12]): 4.95; inhibition at 10 µM (Human adenovirus 5 [14]): < 50%; Activity (Human adenovirus 5 [15]): 91.82%; fold change (FC) (Human adenovirus 5 [16]): 213
– | CN(Cc1ccc(F)cc1)C(=O)c1cc(Cl)ccc1O | 0% | – | – | –

pIC50 (Human adenovirus 5 [3]) | SMILES | inhibition at 10 µM (Human adenovirus 5 [1]) | CC50 at 48 h [2] | selectivity ratio at 168 h [4] | also measured
5.46 | CC(C)(NC(=O)c1cc(Cl)ccc1O)c1ccc(F)cc1 | 100% | > 200 µM | > 57.8 | –
6.51 | O=C(Nc1cc([N+](=O)[O-])ccc1F)c1cc(Cl)ccc1O | 100% | 8.1 µM | 26.2 | –
5.62 | O=C(NCc1cc(F)cc(C(F)(F)F)c1)c1cc(Cl)ccc1O | – | 36.3 µM | 15.1 | –
6.74 | O=C(Nc1cc(F)cc(C(F)(F)F)c1)c1cc(Cl)ccc1O | 100% | 120 µM | 667 | Activity (Human adenovirus 5 [13]): 82.41%; pIC50 (Human adenovirus 5 [12]): 5.65; inhibition at 10 µM (Human adenovirus 5 [14]): < 50%; Activity (Human adenovirus 5 [15]): 66.96%; inhibition at 50 µM (Human adenovirus 5 [8]): 100%; fold change (FC) (Human adenovirus 5 [16]): 989
5.41 | C[C@H](NC(=O)c1cc(Cl)ccc1O)C(=O)Nc1ccc([N+](=O)[O-])cc1Cl | – | 100 µM | 26 | –
5.02 | CS(=O)(=O)Nc1ccc(Cl)cc1C(=O)NCC(=O)Nc1ccc([N+](=O)[O-])cc1Cl | – | 141 µM | 14.6 | –
– | C[C@@H](NC(=O)c1cc(Cl)ccc1O)c1ccc(Cl)cc1 | 100% | 31.1 µM | – | –
5.76 | O=C(NCc1ccc(Cl)cc1Cl)c1cc(Cl)ccc1O | – | 30.9 µM | 17.9 | –
5.59 | O=C(NCc1ccc(C(F)(F)F)cc1)c1cc(Cl)ccc1O | – | 23.9 µM | 9.2 | –
6.40 | O=C(N[C@@H](Cc1ccccc1)C(=O)Nc1cc(C(F)(F)F)cc(C(F)(F)F)c1)c1cc(Cl)ccc1O | – | 17.9 µM | 44.9 | –
– | C[C@@H](NC(=O)c1cc(Cl)ccc1O)c1ccccc1 | 100% | 84.6 µM | – | –
5.18 | O=C(NCc1ccc([N+](=O)[O-])cc1)c1cc(Cl)ccc1O | – | 175 µM | 26.7 | –
5.85 | O=C(NCc1ccc(C(F)(F)F)c(F)c1)c1cc(Cl)ccc1O | – | 22.3 µM | 15.9 | –
5.97 | O=C(Nc1cc(F)cc(C(F)(F)F)c1)c1ccccc1O | – | 16.3 µM | 15.2 | –
6.18 | CC(C)[C@H](NC(=O)c1cc(Cl)ccc1O)C(=O)Nc1cc(F)cc(C(F)(F)F)c1 | – | 43 µM | 65.2 | –
5.88 | O=C(NCc1ccc(C(F)(F)F)cc1F)c1cc(Cl)ccc1O | – | 45.6 µM | 34.6 | –
6.40 | CC(C)[C@H](NC(=O)c1cc(Cl)ccc1O)C(=O)Nc1cc(C(F)(F)F)cc(C(F)(F)F)c1 | – | 30.9 µM | 77.4 | –
5.60 | C[C@H](NC(=O)c1cc(Cl)ccc1O)c1ccccc1 | 100% | 199 µM | 78.5 | –
5.61 | O=C(CNC(=O)c1cc(Cl)ccc1O)Nc1ccc([N+](=O)[O-])cc1Cl | 100% | 129 µM | 53.2 | –

SMILES | pIC50 (Human adenovirus 5 [3]) | inhibition at 10 µM (Human adenovirus 5 [1]) | CC50 at 48 h [2] | selectivity ratio at 168 h [4] | also measured
O=C(Nc1cc(C(F)(F)F)cc(C(F)(F)F)c1)c1cc(Cl)ccc1O [IMD-0354] | 7.22 | 100% | 4.1 µM | 68.3 | –
O=C(Nc1ccc([N+](=O)[O-])c(Cl)c1)c1cc(Cl)ccc1O | 6.00 | 100% | – | – | –
